Data taken from paper PMC9723933 (The Journal of Biological Chemistry, 2022).
Values belong to the compound of their own block, whether it stands above or below them.

Columns and labels:
F683L mutant strain [1] = experiment: Relative drug resistance; format: cell-based, yeast; settings: n = 4
[2] = system: M1373T and A684S mutant strains; experiment: Relative drug resistance; format: cell-based, yeast; settings: n = 4
Pdr5 WT control strain = Pdr5 WT control strain (Saccharomyces cerevisiae, UniProt P33302); experiment: Whole-cell R6G transport against a concentration gradient; format: cell-based, yeast; settings: median; 90 min, 30 °C, Hepes-glucose buffer
Pdr5 WT control strain, sequence (P33302 whole entry): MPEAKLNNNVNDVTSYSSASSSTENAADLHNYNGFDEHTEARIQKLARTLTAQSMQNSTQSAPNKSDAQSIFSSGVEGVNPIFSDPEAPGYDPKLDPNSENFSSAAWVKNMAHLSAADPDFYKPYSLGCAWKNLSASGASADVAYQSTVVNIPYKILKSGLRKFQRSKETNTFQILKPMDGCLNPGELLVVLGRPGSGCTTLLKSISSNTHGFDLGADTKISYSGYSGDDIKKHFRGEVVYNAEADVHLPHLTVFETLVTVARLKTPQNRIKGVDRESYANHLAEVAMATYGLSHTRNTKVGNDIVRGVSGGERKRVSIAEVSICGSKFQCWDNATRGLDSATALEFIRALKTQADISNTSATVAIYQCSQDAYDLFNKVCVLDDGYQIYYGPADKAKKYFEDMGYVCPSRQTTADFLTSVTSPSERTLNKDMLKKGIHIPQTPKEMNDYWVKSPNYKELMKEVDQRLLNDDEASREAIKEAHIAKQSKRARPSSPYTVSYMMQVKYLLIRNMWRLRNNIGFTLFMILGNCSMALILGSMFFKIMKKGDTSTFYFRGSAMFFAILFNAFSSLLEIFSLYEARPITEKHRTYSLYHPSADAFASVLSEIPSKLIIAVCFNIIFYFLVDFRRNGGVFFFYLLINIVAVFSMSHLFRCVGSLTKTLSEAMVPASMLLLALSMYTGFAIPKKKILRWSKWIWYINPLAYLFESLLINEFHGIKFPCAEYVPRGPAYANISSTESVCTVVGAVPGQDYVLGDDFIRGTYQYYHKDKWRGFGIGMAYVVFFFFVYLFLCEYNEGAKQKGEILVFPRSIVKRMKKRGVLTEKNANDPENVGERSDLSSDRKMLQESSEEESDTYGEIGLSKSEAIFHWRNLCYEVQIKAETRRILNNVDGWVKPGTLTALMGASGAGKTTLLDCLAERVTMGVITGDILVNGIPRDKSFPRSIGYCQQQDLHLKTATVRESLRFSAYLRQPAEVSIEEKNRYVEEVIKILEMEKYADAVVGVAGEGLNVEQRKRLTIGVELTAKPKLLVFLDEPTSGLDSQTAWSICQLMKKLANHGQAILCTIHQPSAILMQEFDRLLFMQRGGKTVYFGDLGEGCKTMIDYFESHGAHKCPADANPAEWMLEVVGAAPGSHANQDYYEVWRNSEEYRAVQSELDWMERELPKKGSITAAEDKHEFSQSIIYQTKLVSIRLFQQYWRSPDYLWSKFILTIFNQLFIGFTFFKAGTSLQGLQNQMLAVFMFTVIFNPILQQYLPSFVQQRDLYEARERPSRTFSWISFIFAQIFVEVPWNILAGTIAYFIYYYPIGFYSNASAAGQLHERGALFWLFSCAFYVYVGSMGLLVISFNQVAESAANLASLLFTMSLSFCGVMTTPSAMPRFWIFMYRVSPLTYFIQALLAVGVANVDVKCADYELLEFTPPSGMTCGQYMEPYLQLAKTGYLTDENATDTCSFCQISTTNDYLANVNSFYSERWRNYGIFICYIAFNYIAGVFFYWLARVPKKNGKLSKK
Summary of the method: (§1)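 Log-phase yeast grown in YPD at 30 °C, R-1 background with integrated PDR5 under its own promoter. 3 × 10^6 cells were incubated in 0.02 M Hepes with 1 mM glucose (pH 7.0) and 20 μM R6G at 30 °C for 90 min, then washed in cold glucose-free Hepes. Median retained fluorescence was read by flow cytometry from 10,000 cells, in arbitrary units; n ≥ 4.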

Pdr5 F1369A mutant = Pdr5 F1369A mutant (Saccharomyces cerevisiae, UniProt P33302, F1369A); experiment: Whole-cell R6G transport against a concentration gradient; format: cell-based, yeast
Pdr5 F1369A mutant, sequence (P33302 whole entry F1369A): as the sequence (P33302 whole entry) above, with F1369A counted along it

Pdr5 G1371A strain = Pdr5 G1371A strain (Saccharomyces cerevisiae, UniProt P33302, G1371A); experiment: Whole-cell R6G transport against a concentration gradient; format: cell-based, yeast; settings: median; 90 min, 30 °C, Hepes-glucose buffer
Pdr5 G1371A strain, sequence (P33302 whole entry G1371A): as the sequence (P33302 whole entry) above, with G1371A counted along it
Summary of the method: as §1

Pdr5 M1373A mutant = Pdr5 M1373A mutant (Saccharomyces cerevisiae, UniProt P33302, M1373A); experiment: Whole-cell R6G transport against a concentration gradient; format: cell-based, yeast; settings: median; 90 min, 30 °C, Hepes-glucose buffer
Pdr5 M1373A mutant, sequence (P33302 whole entry M1373A): as the sequence (P33302 whole entry) above, with M1373A counted along it

ΔPdr5 strain = experiment: as above; format: cell-based, yeast; settings: median; 90 min, 30 °C, Hepes-glucose buffer
[3] = system: Pdr5 I685A, V1372A double mutant; experiment: as above; format: cell-based, yeast
Pdr5 F683L mutant = experiment: Accumulation of R6G prior to glucose-mediated efflux; format: cell-based, yeast; settings: 20 μM R6G, Hepes buffer, no glucose, 90 min
F683L mutant strain [4] = settings: original characterization; cited from earlier work
Pdr5 WT = Pdr5 WT (Saccharomyces cerevisiae, UniProt P33302); experiment: Inhibition of Pdr5 ATPase activity in purified PM vesicles; format: biochemical, yeast
Pdr5 WT, sequence (P33302 whole entry): as the sequence (P33302 whole entry) above

Pdr5 V1372A = Pdr5 V1372A (Saccharomyces cerevisiae, UniProt P33302, V1372A); experiment: biochemical; format: biochemical, yeast
Pdr5 V1372A, sequence (P33302 whole entry V1372A): as the sequence (P33302 whole entry) above, with V1372A counted along it

Pdr5 I685A = Pdr5 I685A (Saccharomyces cerevisiae, UniProt P33302, I685A); experiment: biochemical; format: biochemical, yeast
Pdr5 I685A, sequence (P33302 whole entry I685A): as the sequence (P33302 whole entry) above, with I685A counted along it

[5] = biological target: Pdr5 V1372A, I685A double mutant (Saccharomyces cerevisiae, UniProt P33302, I685A/V1372A); experiment: biochemical; parameters: species or system yeast
Pdr5 V1372A, I685A double mutant, sequence (P33302 whole entry I685A/V1372A): as the sequence (P33302 whole entry) above, with I685A, V1372A counted along it

Pdr5 G1371A = Pdr5 G1371A (Saccharomyces cerevisiae, UniProt P33302, G1371A); experiment: Inhibition of Pdr5 ATPase activity in purified PM vesicles; format: biochemical, yeast; settings: relative to WT
Pdr5 G1371A, sequence (P33302 whole entry G1371A): as the sequence (P33302 whole entry) above, with G1371A counted along it

I685A mutant strain = format: cell-based, yeast; settings: liquid YPD, 30 °C, n = 3
V1372A mutant strain = format: cell-based, yeast; settings: liquid YPD, 30 °C, n = 3
M1373A mutant strain = experiment: Relative drug resistance in liquid YPD culture; format: cell-based, yeast; settings: compared with ΔPdr5 control strain

- Retained R6G fluorescence, WT control strain (Pdr5 WT control strain): 272.6 a.u.
- Retained fluorescence of F1369A mutant relative to WT control (Pdr5 F1369A mutant; against R6G gradient): ~5 ×
- Retained R6G fluorescence, F1369A mutant (Pdr5 F1369A mutant; median, 90 min, 30 °C, Hepes-glucose buffer): 1288 a.u.
- Retained R6G fluorescence, G1371A strain (Pdr5 G1371A strain): 3093 a.u.
- Retained R6G fluorescence, M1373A mutant (Pdr5 M1373A mutant): 4900 a.u.
Structure (SMILES): CC/N=c1\cc2oc3cc(NCC)c(C)cc3c(-c3ccccc3C(=O)OCC)c-2cc1C [R6G, rhodamine 6G]
- Rank of F683L mutant sensitivity among the four drugs (F683L mutant strain [1]): most sensitive
- Sensitivity of M1373T and A684S mutants relative to WT [2]: indistinguishable from the WT
- Retained R6G fluorescence, ΔPdr5 strain (ΔPdr5 strain): 5001 a.u.
- Retained R6G in double mutant relative to WT strain [3]: twice
- Fluorescence accumulated by F683L mutant relative to WT control (Pdr5 F683L mutant): about 3 ×
- Minimum inhibitory concentration of F683L mutant relative to WT value (F683L mutant strain [4]): one-eighth

Structure (SMILES): c1ccc(-c2ccc(C(c3ccccc3)n3ccnc3)cc2)cc1 (stereo not shown) [bifonazole]
- IC50 (Pdr5 WT): 2.86 µM
- IC50 (Pdr5 V1372A): 3.29 µM
- IC50 of single mutant V1372A compared with WT (Pdr5 V1372A; ATPase inhibition, in words): not significantly different from the WT
- IC50 (Pdr5 I685A): 2.58 µM
- IC50 of single mutant I685A compared with WT (Pdr5 I685A; ATPase inhibition, in words): not significantly different from the WT
- IC50 [5]: 13 µM
- Sensitivity of G1371A ATPase to allosteric inhibition (Pdr5 G1371A): strikingly hypersensitive

Structure (SMILES): C/C=C/C/C=C/CCC(=O)[C@H]1O[C@H]1C(N)=O [cerulenin]
- Resistance of I685A mutant relative to WT (I685A mutant strain): hypersensitive
- Resistance of V1372A mutant relative to WT (V1372A mutant strain): hyper-resistant

Structure (SMILES): CC(C)(C)C(=O)C(Oc1ccc(Cl)cc1)n1ccnc1 (stereo not shown) [climbazole]
- Resistance of I685A mutant relative to WT (I685A mutant strain): hypersensitive
- Resistance of V1372A mutant relative to WT (V1372A mutant strain): hypersensitive
- Resistance of M1373A mutant (M1373A mutant strain): phenotypically indistinguishable from the ΔPdr5 control strain

Structure (SMILES): C[C@@H]1C[C@@H]([C@H](O)CC2CC(=O)NC(=O)C2)C(=O)[C@@H](C)C1 [cycloheximide]
- Sensitivity of M1373T and A684S mutants relative to WT [2]: mildly hypersensitive
- Resistance of I685A mutant relative to WT (I685A mutant strain): mildly hyper-resistant
- Resistance of V1372A mutant relative to WT (V1372A mutant strain): hypersensitive
- Resistance of M1373A mutant (M1373A mutant strain): phenotypically indistinguishable from the ΔPdr5 control strain
- Sensitivity of F683L mutant (F683L mutant strain [4]): hypersensitive

Structure (SMILES): OC(Cn1cncn1)(Cn1cncn1)c1ccc(F)cc1F [fluconazole]
- Sensitivity of M1373T and A684S mutants relative to WT [2]: quite hypersensitive
- Sensitivity of F683L mutant (F683L mutant strain [4]): hypersensitive

Structure (SMILES): CC(=O)N1CCN(c2ccc(OCC3COC(Cn4ccnc4)(c4ccc(Cl)cc4Cl)O3)cc2)CC1 (stereo not shown) [ketoconazole]
- Rank of F683L mutant sensitivity among the four drugs (F683L mutant strain [1]): least sensitive
- Sensitivity of M1373T and A684S mutants relative to WT [2]: quite hypersensitive

Structure (SMILES): CC/C(=C(\c1ccccc1)c1ccc(OCCN(C)C)cc1)c1ccccc1 [tamoxifen]
- Resistance of I685A mutant relative to WT (I685A mutant strain): hypersensitive
- Resistance of V1372A mutant relative to WT (V1372A mutant strain): hyper-resistant
